Bioassay records from PubChem BioAssay.
The list is not random: actives were taken first. Their share in the collection is about 2%.
CCR6 antag = blocks CCL20-driven beta-arrestin recruitment at human CCR6 | AID 493098 | CHO-K1 CCR6 PathHunter beta-arrestin, luminescence, CCL20-stimulated | 340,000 tested, 0.49% active | P51684 | inhibition, % at 20 µM;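 active = compounds whose inhibition of the agonist-driven luminescence signal at 20 µM reaches about 50%, limit read from the data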;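 also: cells stimulated with CCL20 at 14 nM final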
Target sequence (P51684 whole entry, looked up): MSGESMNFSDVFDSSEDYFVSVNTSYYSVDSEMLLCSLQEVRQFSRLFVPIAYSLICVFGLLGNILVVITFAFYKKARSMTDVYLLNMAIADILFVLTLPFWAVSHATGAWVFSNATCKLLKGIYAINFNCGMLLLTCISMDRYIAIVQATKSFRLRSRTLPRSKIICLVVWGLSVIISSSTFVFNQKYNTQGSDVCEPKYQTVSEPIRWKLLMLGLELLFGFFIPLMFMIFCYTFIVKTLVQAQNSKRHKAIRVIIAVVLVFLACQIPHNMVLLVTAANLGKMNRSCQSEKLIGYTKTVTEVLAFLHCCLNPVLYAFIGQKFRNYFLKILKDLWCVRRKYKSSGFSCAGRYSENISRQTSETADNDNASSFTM
EBI2 antag = blocks human EBI2 receptor beta-arrestin signaling. inhibition, % at 5 µM. 360,000 tested, 0.81% active. P32249. EBI2 beta-arrestin recruitment, luminescence, 7a,25-OHC stimulated; in the data active = inhibition above about 38%;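 also: enzyme fragment complementation signal reports receptor beta-arrestin coupling in cells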
CXCR6 block = CXCR6 (human) receptor inhibition; AID 602244; CHO-K1 PathHunter CXCR6 beta-arrestin, luminescence; 360,000 tested, 0.36% active; inhibition, % at 20 µM; in the data active = inhibition above about 34%, passing the limit was not always enough;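 also: antagonist mode with CXCL16 agonist at 10 nM final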
GAA850 FXN act = frataxin GAA850 promoter activation; HEK293 lucGAA850 FXN promoter luciferase reporter, 24 h; percent of 10 µM SAHA response; activation, % at 6 µM; 360,000 tested, 0.56% active; AID 540364;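 active = activation above the average of all compounds screened plus 3 SD, cutoff fixed separately per campaign, cut at about 7.5% in these data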
APJ antagonist = antagonists of human APJ apelin receptor; CHO-K1 APJ beta-arrestin complementation, luminescence; inhibition, % at 20 µM; 330,000 tested, 0.32% active;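 active = inhibition above about 40% at 20 µM, limit read from the data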;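 also: cells challenged with 10 nM apelin-13 agonist together with compound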
APJ ag = activates the human apelin receptor APJ | P35414 | CHO-K1 APJ PathHunter beta-arrestin, luminescence; 0% DMSO wells, 100% apelin | activation, % at 20 µM | 330,000 tested, 0.11% active;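 active = activation more than six SD over the plate average, tested at 20 µM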
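Material: engineered CHO-K1 APJ arrestin reporter cells; amount: 1000 CHO-K1 reporter cells seeded per well; incubation: compound stimulation 90 min at 25 °C, detection 60 min; signal: luminescent beta-gal fragment complementation, chemiluminescent substrate; read-out basis: APJ agonist activity; controls: DMSO-only wells as negative, 10 nM Apelin-13 as positive control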
APJ ag conf = APJ receptor agonism confirmation; shares compounds with APJ ag; CHO-K1 APJ PathHunter beta-arrestin, luminescence; activation, % at 20 µM; 310 tested, 10% active; AID 2764;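 active = activation above 40%, taking the highest of four retests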
Large screens that a line does not name were inactive (follow-up assays come after a bar, where shown).

COC(=O)c1ccc(/C=C/C(=O)OCC(=O)Nc2sccc2C(N)=O)cc1	APJ ag 31.1 | APJ ag conf 46.7
CCOC(=O)c1oc2nc3c(cc2c1N)CCCC3	APJ ag 117 | APJ ag conf inactive
Cc1cc(C)cc(S(=O)(=O)c2cn(C)c3cc(N4CCN(C)CC4)c(F)cc3c2=O)c1	APJ ag 38.3 | APJ ag conf inactive
Cc1cc2nc(C3CCCCC3)c(CC(C)(C)C)n2c(C)c1Br	none (no result: CCR6 antag, GAA850 FXN act, APJ antagonist, APJ ag)
COc1cc(S(=O)(=O)N2CCCCC2)ccc1NC(=O)c1ccccc1Cl	none
COc1ccc(C(=O)/C=C/c2ccc(OC3CSC3)cc2)cc1OC	none
COc1ccc(NC(=O)C(c2ccc(C#N)cc2)n2c(=O)c(-c3cc4ccccc4[nH]3)nc3ccccc32)cc1 (centres undefined)	none (no result: CCR6 antag, CXCR6 block, GAA850 FXN act, APJ antagonist, APJ ag)
Cc1ccc(NC(=O)C/C(N)=N/OC(=O)Nc2ccc(C)c(Cl)c2)cc1	APJ ag 27 | APJ ag conf inactive
CC1=C(C(=O)OCc2ccccc2)C(c2cccc(F)c2)NC(=O)N1 (centres undefined)	APJ ag 18.6 | APJ ag conf inactive
CCN(CC(=O)Nc1ccc(NC(C)=O)cc1)C(=O)c1oc2c(ccc3ccccc32)c1C	APJ ag 22 | APJ ag conf inactive
C=CCn1c(SCc2ccccc2)nc2scc(-c3ccc(C)o3)c2c1=O	none
Cc1cccc(NCc2ccc(Br)cc2)n1	none
CC1=NOC(=O)/C1=C\c1ccc(-c2cccc(Cl)c2)o1	CXCR6 block 96, APJ ag 15 (no result: CCR6 antag) | APJ ag conf inactive
c1ccc(Nc2nc(-c3cccs3)cs2)nc1	none
CCOc1cc2[nH]c(=S)n(CCC(=O)N3CCc4ccccc4C3)c(=O)c2cc1OCC	APJ ag 53 | APJ ag conf 48
COc1ccc(/C=N/Nc2cc(C)nc3ccc(Br)cc23)cc1	APJ ag 16.7 | APJ ag conf inactive
COC(=O)C1(C)NC(c2cccc(C)c2)C2C(=O)N(c3ccccc3)C(=O)C21 (centres undefined)	none (no result: CCR6 antag, APJ antagonist, APJ ag)
OCC1OC(c2ccccc2)OC2COC(c3ccccc3)OC12 (centres undefined)	none (no result: APJ antagonist, APJ ag)
CCCCOC(=O)Nc1nc2ccc(OC)cc2s1	none
Nc1c(C(O)(C(F)(F)F)C(F)(F)F)cc(C(O)(C(F)(F)F)C(F)(F)F)c2ccccc12	APJ ag 50 | APJ ag conf inactive
CCN1CCN(C(=O)CCc2nnc3ccc(N4CCN(c5cccc(OC)c5)CC4)nn23)CC1	none
Cc1ccc(-c2nn(-c3ccccc3)cc2/C=N/NC(=O)c2ccc(Br)o2)cc1	APJ ag 12.5 | APJ ag conf inactive
CC(C)CCN(C(=S)NC(=O)C1CCCCC1)c1c(N)n(Cc2ccccc2)c(=O)[nH]c1=O	APJ ag 33 | APJ ag conf inactive
Cc1cc2ccccn2c1C(=O)c1nc(NCc2ccco2)ncc1Cl	APJ ag 39.9 | APJ ag conf inactive
COc1ccc(-c2nn(-c3ccccc3)cc2/C=N/N2C(=O)CSC2=S)cc1	APJ ag 17.9 | APJ ag conf inactive
COc1ccc(SC[C@H](Cc2ccccc2)N2CC[C@@H](NC(=O)OCc3ccccc3)CCC2=O)cc1	none
CC1(C)C(=O)NCCN1C(=O)CC1C(=O)NCCN1CC(c1ccccc1)c1ccccc1 (centres undefined)	none
COc1ccc(/C(N)=N/OC(=O)c2ccc(OC)c([N+](=O)[O-])c2)cc1OC	APJ ag 18 | APJ ag conf inactive
CN1CCCC(C)(C(=O)Nc2cccc(Oc3ccccc3)c2)C1 (centres undefined)	none (no result: CCR6 antag, APJ antagonist, APJ ag)
CCCCNc1c(-c2ccc(OC)c(SC3CCCCC3)c2)nc2ccc(C)cn12	APJ ag 18 | APJ ag conf inactive
CC(=O)Nc1ccc(OCC(=O)Nc2ccc(Cl)c(S(=O)(=O)N3CCOCC3)c2)cc1	APJ ag 17.3 (no result: CCR6 antag) | APJ ag conf inactive
CCCCC[C@@H]1[C@H]2[C@H]3C(=O)N(c4ccccc4)C(=O)[C@H]3CC(=O)[C@H]2[C@H](c2ccccc2)N1S(=O)(=O)c1ccc(C)cc1	none (no result: CCR6 antag, GAA850 FXN act, APJ antagonist, APJ ag)
CCCCNc1c(-c2cccnc2)nc2nc(C)cc(C)n12	none (no result: CCR6 antag, GAA850 FXN act, APJ antagonist, APJ ag)
O=c1c2ccccc2oc2ccccc12	none (no result: CCR6 antag, APJ antagonist, APJ ag)
Cn1cccc1C(C#N)(CC#N)c1cccc(F)c1C#N (centres undefined)	none
Cc1ccc2nc(N(CCCN(C)C)C(=O)c3ccc(S(=O)(=O)N4CCc5ccccc5C4)cc3)sc2c1	APJ ag 78.7 | APJ ag conf 46.1
CCCc1cc(C(=O)Nc2sc3c(c2C(=O)OCC)CCCC3)no1	APJ ag 68 | APJ ag conf inactive
CC1=C(C(=O)OCc2ccc3c(c2)OCO3)C(c2ccc(F)cc2)NC(=O)N1 (centres undefined)	APJ ag 28.6 | APJ ag conf inactive
COc1ccc(C(=O)O/N=C(\N)c2ccccc2Cl)cc1OC	APJ ag 11 | APJ ag conf inactive
COc1ccc(-c2cc(-c3ccccc3)nc3ncnn23)cc1	none
COc1ccccc1C(=O)NCC(=O)OC(C)C(=O)N(C)C1CCCCC1 (centres undefined)	none
CC(=O)Nc1ccc(Nc2nc(-c3cc4ccccc4oc3=O)cs2)cc1	APJ ag 17.4 | APJ ag conf inactive
Cc1ccc2c(=O)c(CN3CCCCCC3)c(C)[nH]c2c1C	APJ ag 25 | APJ ag conf inactive
COc1ccc(S(=O)(=O)NC2CC2)cc1-n1cnnn1	APJ ag 14 | APJ ag conf inactive
Cc1c(C(=O)Nc2cccc(C(F)(F)F)c2)oc2ccc(S(=O)(=O)N3CCOCC3)cc12	APJ ag 21 | APJ ag conf inactive
CCCCNc1c(-c2ccc(OC)c(SC(C)CC)c2)nc2ccc(C)cn12 (centres undefined)	APJ ag 26 | APJ ag conf inactive
COc1ccc(Nc2nc(N3CCCC3)c3ccccc3n2)cc1	none
COc1ccc(CNC(=O)N2CCN(S(=O)(=O)c3ccccc3)CC2)cc1	none
NC(CCc1ccccc1)c1csc(NC(=O)NCC2CCCCC2)n1 (centres undefined)	none (no result: CCR6 antag, APJ antagonist, APJ ag)
CCCCCN=C(N)N/N=C/c1c[nH]c2ccc(OC)cc12	CCR6 antag 55, APJ ag 35 | APJ ag conf inactive
CCCCNc1c(-c2ccc(OC)c(SC(C)CC)c2)nc2ccc(Cl)cn12 (centres undefined)	none
O=C1NN(c2ccccc2)C(=O)/C1=C/c1ccc(-c2ccc(C(=O)O)cc2)o1	none
Cc1ccccc1N=C1Nc2ccccc2N[C@]12C[C@H]1CCC(=O)N3CC[C@@H](C2)[C@@H]13	none (no result: APJ antagonist, APJ ag)
COc1cccc(CNCC(=O)NC(=O)NC2CCCC2)c1	none
